Screening data as filed in PubChem BioAssay.
Compounds with a hit are over-represented: about 3% of the library has one in this group of screens.
HTR1E agonist: activates the human 5-HT1E serotonin receptor; hit rate 0.69% among 65,000; P28566; AID 574; CHO 5-HT1E Ga15 NFAT-bla reporter, FRET; 0% DMSO wells, 100% control agonist wells; activation, % at 6 µM;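 active = activation above a set limit, the screen-wide mean activation plus 3 SD, cut at about 8.5% in these data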
S1P1 ag-PAM: S1P1 (human) agonism or agonism potentiation | P21453 | activation, % at 9.5 µM | hit rate 0.57% among 56,000 | AID 449 | S1P1 CRE-bla cells, forskolin, beta-lactamase FRET, potentiator mode; S1P1 agonist co-added at EC20, 2 nM; 100% = saturating reference agonist, 0% = basal;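 active = activation above a cutoff set at the mean activation of all tested compounds plus 3 SD, cut at about 54% in these data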;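 also: forskolin at 4 µM as EC80 and the EC20 agonist is SEW2871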
5HT1E antag: 5-HT1E (human) receptor antagonism. CHO 5-HT1E Ga15 NFAT-bla reporter, FRET, antagonist. hit rate 0.99% among 65,000. inhibition, % at 6 µM;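 active = inhibition above a set limit, the mean inhibition across every tested compound plus 3 SD, cut at about 29% in these data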;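 also: signal is the 460 over 535 nm emission ratio of beta-lactamase substrate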
HTR1A agonist: 5-HT1a (human) receptor agonism. hit rate 0.56% among 65,000. activation, % at 10 µM. CHO 5-HT1a Ga15 NFAT-bla reporter, FRET ratio; 0% basal, 100% maximal reference agonist. P08908;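 active = activation above the screen-wide mean activation plus 3 SD, cut at about 19% in these data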
S1P3 ag: activates the human S1P3 receptor; hit rate 0.1% among 60,000; activation, % at 4.5 µM; Q99500; AID 373; S1P3 NFAT-BLA reporter cells, agonism, FRET ratio; relative to 1 µM S1P, basal subtracted;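 active = activation above the screen-wide mean plus 3 SD, cut at about 4.5% in these data, passing the limit was not always enough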
Target sequence (Q99500 whole entry, looked up): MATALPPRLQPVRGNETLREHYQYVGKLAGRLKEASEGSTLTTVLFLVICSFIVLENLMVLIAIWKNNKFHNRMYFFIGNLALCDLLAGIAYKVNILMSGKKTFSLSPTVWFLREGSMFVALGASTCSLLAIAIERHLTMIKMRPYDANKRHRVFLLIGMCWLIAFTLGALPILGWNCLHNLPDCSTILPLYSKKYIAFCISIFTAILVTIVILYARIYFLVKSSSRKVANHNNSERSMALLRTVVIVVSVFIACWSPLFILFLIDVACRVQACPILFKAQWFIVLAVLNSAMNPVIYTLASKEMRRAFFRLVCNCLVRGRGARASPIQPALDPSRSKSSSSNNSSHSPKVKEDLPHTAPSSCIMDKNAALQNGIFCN
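Assay system: stable CHO line with human S1P3, Gα16, NFAT-BLA reporter; Detection: FRET β-lactamase substrate fluorescence, excitation 405 nm, 460/535 nm emission ratio, background-subtracted; Read-out: percent activation versus median 1 µM S1P response, basal-subtracted, per plate; Incubation: cells plated overnight, compound 4 h 37 °C, substrate 2 h RT.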
5HT1a antag: antagonists of human 5-HT1a serotonin receptor; P08908; CHO 5-HT1a Ga15 NFAT-bla reporter, antagonist mode; inhibition, % at 10 µM; hit rate 0.68% among 62,000; AID 612;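 active = inhibition above the mean of all tested compounds plus 3 SD, cut at about 43% in these data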;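 also: receptor stimulated by 5-CT agonist at 100 nM near EC80; beta-lactamase reporter measured by ratiometric fluorescence of a cleavable substrate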
Large screens that a line does not name were inactive.

Cc1nn(C)c(C)c1S(=O)(=O)N(CC(=O)Nc1ccc2c(c1)OCO2)c1ccc(C(C)C)cc1	none
Cc1[nH]c(=O)[nH]c(=O)c1CSc1nnc([C@@H](NC(=O)OC(C)(C)C)C(C)C)o1	none
Cc1cc(C)cc(N(CC(=O)NCc2cccnc2)S(C)(=O)=O)c1	HTR1E agonist 17
CC1CCCCC1NS(=O)(=O)c1ccc(S(=O)(=O)NCc2ccncc2)cc1 (configuration not stated)	none
Cc1cccc2cc(CN(Cc3nnnn3C3CCCC3)C3CCCCC3)c(=O)[nH]c12	5HT1E antag 33
O=C(CC1NCCNC1=O)OCCCc1ccccc1 (configuration not stated)	none
COc1ccc(S(=O)(=O)n2nc(-c3cc(OC)c(OC)c(OC)c3)cc2N)cc1OC	none
Cc1c(Cl)cccc1N(CC(=O)NC1CCCCC1)S(C)(=O)=O	none
CCn1c(=O)c(=O)[nH]c2cc(C(=O)NC3CCCc4ccccc43)ccc21 (configuration not stated)	none (no result: S1P1 ag-PAM, S1P3 ag)
CCc1nc(NCc2ccco2)c2oc3ccccc3c2n1	5HT1E antag 34.2 (no result: S1P1 ag-PAM, S1P3 ag)
Cc1occc1-c1nnc(SCC(=O)c2ccccc2)n1CC1CCCO1 (configuration not stated)	none
CN(C)CCCN1C(=O)C(=O)/C(=C(/O)c2ccc3c(c2)OCCO3)C1c1ccccn1 (configuration not stated)	HTR1A agonist 81
Cc1sc2nc(C3CC3)nc(NCCNS(C)(=O)=O)c2c1C	5HT1E antag 38.8
Clc1cccc(-c2nnc(SCc3nc4ccccc4[nH]3)n2Cc2ccco2)c1	none
CCn1ncc(C2=NOC(C(=O)NCc3ccc(Cl)cc3)C2)c1C (configuration not stated)	5HT1E antag 58
CC(=O)C(Sc1nc(-c2ccc(F)cc2)nc2c1c(=O)n(C)c(=O)n2C)C(C)=O	5HT1E antag 97
Cc1cc(C(=O)CSc2nnc(-c3ccco3)o2)c(C)n1CC1COc2ccccc2O1 (configuration not stated)	HTR1A agonist 30
CC(C)Nc1nc(SCC(=O)Nc2ccccc2)nc(N2CCOCC2)n1	none
Nc1nonc1C(=O)OCC(=O)N1CCCCC1	none
COc1cc(C2C(C#N)=C(C)NC3=C2C(=O)c2ccccc23)cc(OC)c1OC (configuration not stated)	5HT1E antag 82.3, 5HT1a antag 63.1
O=C(CN1C(=O)c2ccccc2S1(=O)=O)N1CCN(c2ccc(F)cc2)CC1	none
Cc1sc(NC(=O)CSc2nnc(-c3ccc(F)cc3)o2)c(C#N)c1C	none
CN=c1sc2ccccc2n1CC(O)COCc1ccco1 (configuration not stated)	HTR1E agonist 35.6 (no result: 5HT1a antag)
CN1CCN(c2ncnc3c2sc2nc(N4CCCC4)c4c(c23)CC(C)(C)OC4)CC1	none (no result: S1P1 ag-PAM, S1P3 ag)
CN1CCc2c(sc3c2c(=O)n(-c2ccccc2)c2nnc(SCc4ccc(Cl)cc4)n32)C1	none
CC(C)C1N(c2ccccc2)C(N)=C(C#N)C1(C#N)C#N (configuration not stated)	5HT1E antag 33
COc1ccc(/C=N/n2cncn2)cc1CSc1ccccn1	HTR1E agonist 16 (no result: 5HT1a antag)
CCCCOc1ccc(C2C3CN(C(=O)OCC)CC=C3C(C#N)=C(N)C2(C#N)C#N)cc1OC (configuration not stated)	HTR1A agonist 46
Cc1noc(C)c1COC(=O)C1(c2cccc(F)c2)CCCC1	none
COc1ccccc1-c1nnc2sc(-c3cc4ccccc4o3)nn12	5HT1E antag 36.2
O=C(NCc1ccco1)C1CCN(C(=O)c2cc3sccc3n2Cc2ccc(Cl)cc2)CC1	5HT1a antag 44.9
CCNc1oc(COc2cccc(C)c2)nc1C#N	none (no result: S1P1 ag-PAM, S1P3 ag)
CCN1C(=O)c2ccccc2S(=O)c2ccc(C(=O)NC3CC3)cc21 (configuration not stated)	none
Cc1cc2oc3c(c(=O)c2cc1C)C(c1cccc(Br)c1)N(Cc1ccco1)C3=O (configuration not stated)	none
Cc1ccc(C(=O)Nc2nc3ccccc3c(=O)s2)cc1	5HT1a antag 66.6
C=CCNCc1cccn1-c1ccccc1	none
CCCC1C(C#N)=C(N)Oc2n[nH]c(C(C)(C)C)c21 (configuration not stated)	none
CC1(C)CC(=O)C(C=Nc2cccnc2)=C(O)C1	5HT1E antag 32.8
Nc1c(C(=O)NCc2ccc3c(c2)OCO3)c2nc3ccccc3nc2n1CCCN1CCOCC1	HTR1E agonist 13, HTR1A agonist 37, S1P3 ag 7.9
N#Cc1nc(COc2ccc(Cl)cc2)oc1NCc1ccc2c(c1)OCO2	5HT1a antag 51.7 (no result: S1P1 ag-PAM, S1P3 ag)
Cc1c(=O)n(OCc2c(F)cccc2F)c2ccccc2[n+]1[O-]	none (no result: 5HT1a antag)
CCCc1nc(N)c(C#N)c(N)c1C#N	5HT1E antag 29.0
Cc1cccc(-c2nc(CSCC(=O)N3CCN(Cc4ccc5c(c4)OCO5)CC3)c(C)o2)c1	S1P1 ag-PAM 58
CNC(=O)CN(C1CCCCC1)S(=O)(=O)c1ccc(F)cc1	HTR1A agonist 42.4
CC1=CC(C)(C)Nc2ccc(OC(=O)c3ccco3)cc21	5HT1E antag 51, HTR1A agonist 25
COc1ccccc1N1CCN(Cc2cccc(OC)c2OC)CC1	none
Cn1c(Cl)nc2c1c(=O)n(Cc1cccc(Br)c1)c(=O)n2C	HTR1A agonist 36 (no result: 5HT1a antag)
COCCCN(Cc1ccccn1)S(=O)(=O)Cc1ccccc1	none
Nc1nc2ccc(Oc3ccccc3)cc2s1	none
CC(C)(C)c1csc(NC(=O)c2ccc(Cl)s2)n1	none
CCN(CC)C(=O)CSc1nc2ccccc2c(=O)n1CC1CCCCC1	5HT1E antag 36.8 (no result: 5HT1a antag)
CC(C)CSc1nc(N2CCOCC2)c2c(c1C#N)CC(C)(C)SC2	5HT1E antag 29 (no result: 5HT1a antag)
Cc1ccc(CNC(=O)C2c3ccccc3C(=O)N3CCc4ccccc4C23)o1 (configuration not stated)	none
Cc1ccc2c(c1)C1OCCC1C1N2C(=O)C2C(C(=O)O)C3C=CC21O3 (configuration not stated)	HTR1A agonist 21
N#CC1=C2SCC(O)(c3ccccc3)N2C(=O)CC1c1cccs1 (configuration not stated)	5HT1E antag 34
COc1ccccc1-c1cc(C(F)(F)F)nc(S(=O)(=O)CCCC(=O)N2CCCCC2C)n1 (configuration not stated)	5HT1a antag 64
O=C(Nc1ccc(N2CCOCC2)c(Cl)c1)c1c(F)c(F)c(F)c(F)c1F	none (no result: S1P1 ag-PAM)
CC1=CC(C)(C)Nc2ccc(OC(=O)c3cccnc3)cc21	S1P1 ag-PAM 64, 5HT1E antag 30
O=c1nc2n(c3sc4c(c13)CCC4)Cc1ccccc1-2	none (no result: S1P1 ag-PAM, S1P3 ag)
Clc1ccccc1N1CCN(c2ncnc3nc[nH]c23)CC1	HTR1A agonist 65.6
CCOC(=O)/C=C/S(=O)(=O)c1ccc(NC(C)=O)cc1	S1P1 ag-PAM 152, 5HT1E antag 89, 5HT1a antag 98
COc1ccc(-c2nnc3n2N=C(c2ccccc2)CS3)cc1OC	none
COc1ccccc1C1CC(=O)Nc2cc3c(cc21)OCCO3 (configuration not stated)	5HT1E antag 47
